Data as given in ChEMBL document CHEMBL3603782, “Antimalarial benzoheterocyclic 4-aminoquinolines: Structure-activity relationship, in vivo evaluation, mechanistic and bioactivation studies” (Bioorg Med Chem, 2015).

Assays:
Plasmodium falciparum [1] = experiment: Antiplasmodial activity against multidrug-resistant Plasmodium falciparum K1 infected in human erythrocytes after 48 hrs by [3H]-hypoxanthine incorporation assay; format: functional, organism-based
How it was run: (§1)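 Modified [3H]-hypoxanthine incorporation assay against P. falciparum NF54 (sensitive) and K1 (multidrug-resistant). Values are means of ≥2 or ≥3 independent experiments. The resistance index is the K1 IC50 divided by the NF54 IC50.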

Plasmodium falciparum [2] = experiment: Antiplasmodial activity against chloroquine-sensitive Plasmodium falciparum NF54 infected in human erythrocytes after 48 hrs by [3H]-hypoxanthine incorporation assay; format: functional, organism-based; how it was run: as §1
Plasmodium falciparum [3] = experiment: Resistance index, ratio of IC50 for multidrug-resistant Plasmodium falciparum K1 to IC50 for chloroquine-sensitive Plasmodium falciparum NF54; format: functional; how it was run: as §1
CHO = experiment: Cytotoxicity against CHO cells by MTT assay; format: cell-based; conditions: Cricetulus griseus
How it was run: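 CHO cells, MTT assay. Stocks 20 mg/mL in DMSO, diluted in complete medium; undissolved samples tested as suspensions. Emetine served as reference (10-fold dilutions, 6 concentrations, lowest 0.001 µg/mL). IC50 derived from full dose–response curves by non-linear fitting.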

[4] = Drug metabolism assessed as ratio of sum of compound adduct peak area to clozapine adduct peak area by GSH trapping method; format: physicochemical
[5] = Stability of the compound by potassium cyanide trapping method; format: physicochemical
[6] = Stability of the compound by methoxylamine trapping method; format: physicochemical
Plasmodium falciparum [7] = experiment: Resistance index, ratio of IC50 for multidrug-resistant Plasmodium falciparum K1 to IC50 for Plasmodium falciparum W2; format: functional
[8] = Selectivity index, ratio of IC50 for CHO cells to IC50 for chloroquine-sensitive Plasmodium falciparum NF54; format: toxicity, cell-based; conditions: hamster, read-out: Ratio IC50
[9] = Inhibition of beta haematin formation after 5 to 6 hrs by pyridine-ferrichrome method; format: physicochemical
How it was run: (§2)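 Modified β-haematin inhibition assay. Compounds from DMSO stocks, 0–1000 µM final, in duplicate. NP-40 added (30.55 µM). Haematin suspension added to give 0.5 M acetate pH 4.8 and 100 µM haematin, then incubated 5–6 h at 37 °C. Free haeme detected with pyridine/H2O/acetone/0.2 M HEPES pH 7.4 reagent (final pyridine ~5% v/v) plus acetone, and absorbance read.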

[10] = Lipophilicity, log P of the compound; format: physicochemical; conditions: octanol/water
[11] = Metabolic stability in human liver microsomes assessed as compound remaining at […] after 30 mins by HPLC-MS/MS analysis in presence of NADPH; format: ADME; conditions: read-out: Stability
[12] = Metabolic stability in BALB/c mouse liver microsomes assessed as compound remaining at […] after 30 mins by HPLC-MS/MS analysis in presence of NADPH; format: ADME; conditions: read-out: Stability
[13] = Inhibition of beta haematin formation at 1000 uM after 5 to 6 hrs by pyridine-ferrichrome method; format: physicochemical; how it was run: as §2
Plasmodium berghei [14] = experiment: Antimalarial activity against GFP-transfected Plasmodium berghei ANKA infected in mouse assessed as reduction in parasitemia at 50 mg/kg, po qd administered for 4 days measured on day 4 post last dose by flow cytometric analysis relative to control; format: functional; design: scale not given: the % may be the effect or the level left
Plasmodium berghei [15] = experiment: Antimalarial activity against GFP-transfected Plasmodium berghei ANKA infected in mouse assessed as mean survival days at 50 mg/kg, po qd administered for 4 days; format: functional
How it was run: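 Mice (n = 3) infected with GFP-transfected P. berghei ANKA. Compound given orally, dissolved in a vehicle containing ethanol and diluted 10× with water. Multi-dose arms were dosed once daily on four consecutive days (4, 24, 48, 72 h post-infection). Parasitaemia was measured by flow cytometry, detection limit 0.1%. Activity is % reduction relative to controls. Survival was followed for 30 days.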

| Compound | IC50 (Plasmodium falciparum [1]) | IC50 (Plasmodium falciparum [2]) | Ratio IC50 (Plasmodium falciparum [3]) | IC50 (CHO) | selectivity ratio [8] | IC50 [9] | logP [10] | other results |
| --- | --- | --- | --- | --- | --- | --- | --- | --- |
| CN(C)Cc1nc2cc(Nc3ccnc4cc(Cl)ccc34)ccc2o1 | 411 nM | 213 nM | 1.93 |  |  |  |  |  |
| CC[C@H]1CN2CCc3cc(OC)c(OC)cc3[C@@H]2C[C@@H]1C[C@H]1NCCc2cc(OC)c(OC)cc21 [EMETINE] |  |  |  | 0.104 µM |  |  |  |  |
| CC(C)(C)Nc1nc2cc(Nc3ccnc4cc(Cl)ccc34)ccc2s1 |  |  |  |  |  |  |  | Ratio [4]: 0.74; Stability [5]: Unstable; Stability [6]: Unstable; Ratio IC50 (Plasmodium falciparum [7]): 0.79 |
| O=C1CCCN1CCCNc1nc2cc(Nc3ccnc4cc(Cl)ccc34)ccc2o1 | 773 nM | 1880 nM | 0.41 | 29.6 µM | 15.8 | 97.5 µM | 2.88 |  |
| CCNc1nc2cc(Nc3ccnc4cc(Cl)ccc34)ccc2o1 |  | 466 nM | 2.15 |  |  | 80.2 µM | 3.75 | Stability [5]: Unstable; Stability [6]: Unstable; Ratio IC50 (Plasmodium falciparum [7]): 1.88; remaining at 0.5 h [11]: 81%; remaining at 0.5 h [12]: 1% |
| O=[N+]([O-])c1ccc2oc(NCc3ccccn3)nc2c1 | > 20000 nM | > 20000 nM |  |  |  |  |  | inhibition (INH) [13]: Not Active |
| Clc1ccc2c(Nc3ccc4[nH]c(NCCN5CCCCC5)nc4c3)ccnc2c1 |  |  |  |  |  |  |  | Ratio IC50 (Plasmodium falciparum [7]): 0.02 |
| Clc1ccc2c(Nc3ccc4oc(NCCN5CCCCC5)nc4c3)ccnc2c1 | 24 nM | 10 nM | 2.4 | 7.58 µM | 758 | 89 µM | 4.11 | remaining at 0.5 h [11]: 71%; remaining at 0.5 h [12]: 41%; Activity (Plasmodium berghei [14]): 99.9%; MSD (Plasmodium berghei [15]): 27 days |
| CCN(CC)CCNc1nc2cc(Nc3ccnc4cc(Cl)ccc34)ccc2[nH]1 |  |  |  |  |  |  |  | Ratio IC50 (Plasmodium falciparum [7]): 4.14 |
| CCN(CC)CCNc1nc2cc(Nc3ccnc4cc(Cl)ccc34)ccc2o1 | 42 nM | 11 nM | 3.82 | 11.5 µM | 1040 | 244 µM |  | remaining at 0.5 h [11]: 78%; remaining at 0.5 h [12]: 74% |
| Clc1ccc2c(Nc3ccc4oc(NCc5cccnc5)nc4c3)ccnc2c1 | 704 nM | 309 nM | 2.28 | 164 µM | 532 | 100 µM | 4.68 |  |
| Clc1cccc(CNc2nc3cc(Nc4ccnc5cc(Cl)ccc45)ccc3o2)c1 | 223 nM | 124 nM | 1.8 | 25.7 µM | 207 | 27.1 µM | 5.7 |  |
| Clc1ccc2c(Nc3ccc4oc(NCCN5CCOCC5)nc4c3)ccnc2c1 | 198 nM | 108 nM | 1.83 | 124 µM | 1150 | 80 µM |  |  |
| Clc1ccc2c(Nc3ccc4oc(NCc5ccccn5)nc4c3)ccnc2c1 | 883 nM | 406 nM | 2.17 | > 240 µM |  | 106 µM |  |  |
| CCN(CC)c1nc2cc([N+](=O)[O-])ccc2o1 | > 20000 nM | > 20000 nM |  |  |  |  |  | inhibition (INH) [13]: Not Active |
| Clc1ccc2c(Nc3ccc4sc(NCCN5CCOCC5)nc4c3)ccnc2c1 |  |  |  |  |  |  |  | Ratio [4]: 1.13; Ratio IC50 (Plasmodium falciparum [7]): 0.63 |
| CN(C)CCCNc1nc2cc([N+](=O)[O-])ccc2o1 | 11000 nM | > 20000 nM |  |  |  |  |  | inhibition (INH) [13]: Not Active |
| CN1CCN(c2nc3cc([N+](=O)[O-])ccc3o2)CC1 | > 20000 nM | > 20000 nM |  |  |  |  |  | inhibition (INH) [13]: Not Active |
| Clc1ccc2c(Nc3ccc4oc(NCCc5ccccn5)nc4c3)ccnc2c1 | 851 nM | 402 nM | 2.12 | > 240 µM |  | 63 µM | 4.42 |  |

| Compound | IC50 (Plasmodium falciparum [1]) | IC50 (Plasmodium falciparum [2]) | Ratio IC50 (Plasmodium falciparum [3]) | IC50 (CHO) | selectivity ratio [8] | IC50 [9] | logP [10] | other results |
| --- | --- | --- | --- | --- | --- | --- | --- | --- |
| CN(C)CCCNc1nc2cc(Nc3ccnc4cc(Cl)ccc34)ccc2o1 | 149 nM | 19 nM | 7.84 | 12.6 µM | 665 | 174 µM | 3.44 | remaining at 0.5 h [11]: 78%; remaining at 0.5 h [12]: 44% |
| O=[N+]([O-])c1ccc2oc(N3CCN(c4ccccc4)CC3)nc2c1 | > 20000 nM | > 20000 nM |  |  |  |  |  | inhibition (INH) [13]: Not Active |
| Clc1ccc2c(Nc3ccc4sc(NCCN5CCCC5)nc4c3)ccnc2c1 |  |  |  |  |  |  |  | Ratio IC50 (Plasmodium falciparum [7]): 1.17 |
| CN1CCN(c2nc3cc(Nc4ccnc5cc(Cl)ccc45)ccc3o2)CC1 | 99 nM | 51 nM | 1.94 | > 240 µM |  | 71.7 µM | 3.9 | remaining at 0.5 h [11]: 61%; remaining at 0.5 h [12]: 18% |
| O=[N+]([O-])c1ccc2oc(NCCc3ccccn3)nc2c1 | > 20000 nM | > 20000 nM |  |  |  |  |  | inhibition (INH) [13]: Not Active |
| Clc1ccc2c(Nc3ccc(NCCN4CCOCC4)nc3)ccnc2c1 |  |  |  |  |  |  |  | Ratio IC50 (Plasmodium falciparum [7]): 1.78 |
| Clc1ccc2c(Nc3ccc4sc(NCCN5CCCCC5)nc4c3)ccnc2c1 |  |  |  |  |  |  |  | Ratio [4]: 0.88; Ratio IC50 (Plasmodium falciparum [7]): 0.54 |
| COCCc1nc2cc(Nc3ccnc4cc(Cl)ccc34)ccc2o1 | 2110 nM | 1090 nM | 1.93 |  |  |  | 3.11 |  |
| CCN(CC)CCCNc1nc2cc(Nc3ccnc4cc(Cl)ccc34)ccc2o1 | 85 nM | 14 nM | 6.07 | 6.37 µM | 455 | 165 µM | 4.12 | remaining at 0.5 h [11]: 70%; remaining at 0.5 h [12]: 70% |
| Clc1ccc2c(Nc3ccc(NCCN4CCCC4)nc3)ccnc2c1 |  |  |  |  |  |  |  | Ratio IC50 (Plasmodium falciparum [7]): 4.38 |
| Clc1ccc2c(Nc3ccc4oc(NCc5ccncc5)nc4c3)ccnc2c1 | 1550 nM | 630 nM | 2.47 | > 240 µM |  | 93 µM | 4.55 |  |
| CCNc1nc2cc(Nc3ccnc4cc(Cl)ccc34)ccc2[nH]1 |  |  |  |  |  |  |  | Stability [5]: Unstable; Stability [6]: Unstable; Ratio IC50 (Plasmodium falciparum [7]): 0.5 |
| CCN(CC)c1nc2cc(Nc3ccnc4cc(Cl)ccc34)ccc2o1 | 1380 nM | 512 nM | 2.69 | 229 µM | 448 | 50.7 µM | 4.78 |  |
| Clc1cccc(N2CCN(c3nc4cc(Nc5ccnc6cc(Cl)ccc56)ccc4o3)CC2)c1 | 412 nM | 202 nM | 2.04 | 172 µM | 852 | 24.7 µM | 6.57 | remaining at 0.5 h [11]: 36%; remaining at 0.5 h [12]: > 99% |
| Clc1ccc2oc(N3CCN(c4ccccc4)CC3)nc2c1 | > 20000 nM | > 20000 nM |  |  |  |  |  | inhibition (INH) [13]: Not Active |
| O=[N+]([O-])c1ccc2oc(NCCN3CCCC3)nc2c1 | 2930 nM | 1640 nM |  |  |  |  |  | inhibition (INH) [13]: Not Active |
| Clc1ccc2c(Nc3ccc4oc(NCCCN5CCOCC5)nc4c3)ccnc2c1 | 80 nM | 39 nM | 2.05 | 13.7 µM | 351 | 80.1 µM | 3.09 | remaining at 0.5 h [11]: 27%; remaining at 0.5 h [12]: 26% |
| CN1CCN(Nc2nc3cc(Nc4ccnc5cc(Cl)ccc45)ccc3o2)CC1 | 240 nM | 144 nM | 1.67 | 122 µM | 849 | 73.3 µM | 2.6 |  |
| Clc1ccc2c(Nc3ccc4oc(N5CCN(c6ccccc6)CC5)nc4c3)ccnc2c1 | 875 nM | 274 nM | 3.19 | 28.7 µM | 105 | 29.6 µM | 6.05 |  |
